Results on seven compounds are retold here after ChEMBL document CHEMBL5154785, “Hypothesis-Driven, Structure-Based Design in Photopharmacology: The Case of eDHFR Inhibitors” (J Med Chem, 2022).

Data set [1] deals with Escherichia coli. Briefly: Antibacterial activity against Escherichia coli CS1562 assessed as reduction in bacterial growth at 20 uM irradiated with 355 nm light measured after 24 hrs by plate reader method. The data set is classed as functional, organism-based. In a few lines:
(§1)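 E. coli CS1562 grown overnight at 37 °C in LB with tetracycline (10 μg/mL), then diluted to 0.002 OD600. Compound serial dilutions made in DMSO and diluted 25-fold in LB. Irradiated set exposed to 355 nm for 30 min before adding cells; dark set not irradiated. Triplicates grown overnight at 37 °C with OD600 read every 10 min, background-corrected to t=0.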

Data set [2] relates to Escherichia coli. As to the kind of experiment: Antibacterial activity against Escherichia coli CS1562 assessed as reduction in bacterial growth at 20 uM measured after 24 hrs under dark condition by plate reader method. The data set is classed as functional, organism-based. In a few lines:
as §1

Data set [3] in a line: Inhibition of Escherichia coli DHFR irradiated with 390 nm light preincubated with NADPH for 3 mins followed by compound addition for 7 mins by colorimetric assay. Put shortly: (§2)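 In-house E. coli DHFR expressed in BL21(DE3) and Ni-NTA purified. Enzyme (~20 ng) preincubated with 60 μM NADPH, then with inhibitor at 10^-5 to 10^-12 M final, 1% DMSO. Dark samples heat-adapted to the trans isomer; irradiated samples brought to PSS at 100 μM for 15–45 min. Reaction started with 15 μM dihydrofolate, A340 followed every 5 s for 300 s at 25 °C. Triplicates; activity taken relative to a DMSO control; IC50 from nonlinear regression.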

Data set [4] can be described thus: Inhibition of Escherichia coli DHFR preincubated with NADPH for 3 mins followed by compound addition for 7 mins under dark condition by colorimetric assay. Put shortly: as §2
Data set [5] relates to Escherichia coli. As to the kind of experiment: Antibacterial activity against Escherichia coli CS1562 assessed as reduction in bacterial growth irradiated with 355 nm light measured after 24 hrs by plate reader method. Type of data set: functional. The note with it: CS1562, light or radiation study. In a few lines: as §1
Data set [6] has as its system Escherichia coli. As to the kind of experiment: Antibacterial activity against Escherichia coli CS1562 assessed as reduction in bacterial growth under dark condition measured after 24 hrs by plate reader method. Type of data set: functional. Put shortly: as §1
The nature of data set [7]: Half life of compound. The data set is classed as physicochemical. Put shortly:
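Metastable-isomer thermal relaxation tracked as recovery of the π–π* band under stirring, at 25 °C in DMSO or eDHFR assay buffer, or at 37 °C in 10 mM Tris-HCl pH 7.0. Fitted to a first-order exponential.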

≈ marks a conversion by molar mass, not a printed value. Calls of active or inactive are those of the source. A value given as a limit tells only on which side of the number the result lay.

As for `COC(C)(C#Cc1cnc(N)nc1N)c1ccc(/N=N/c2cccc(C(=O)O)c2)cc1` (stereo not given), the outcome in the data set on Escherichia coli [1] and with Escherichia coli [2] was Active.

Broadly, the IC50 is the concentration needed to halve the response being measured. A low value points to higher potency. Consider `Nc1ncc(C#Cc2ccc(/N=N/c3ccccc3)cc2)c(N)n1`, for which the IC50 in data set [3] and in data set [4] was more than 10 µM throughout.

The MIC is the lowest concentration that inhibits growth of the organism. Turning to `COc1cc(Cc2cnc(N)nc2N)cc(OC)c1OCc1cc(F)c(/N=N/c2c(F)cccc2F)c(F)c1`, the MIC came out at 5 µM (≈ 2.71 µg/mL) in the data set on Escherichia coli [5] and 10 µM (≈ 5.42 µg/mL) in the data set with Escherichia coli [6].

Turning to `Nc1ncc(-c2ccc(/N=N/c3ccccc3)cc2)c(N)n1`, the IC50 in data set [3] and in data set [4] was more than 10 µM throughout.

Consider `COc1cc(Cc2cnc(N)nc2N)cc(OC)c1OCc1cc(Cl)c(/N=N/c2c(Cl)cccc2Cl)c(Cl)c1`, for which the values for the MIC with Escherichia coli [5] and in the data set with Escherichia coli [6] were 10 µM (≈ 6.08 µg/mL) and more than 80 µM, respectively.

Regarding `COc1ccc(/N=N/c2ccc(COc3c(OC)cc(Cc4cnc(N)nc4N)cc3OC)cc2)cc1`, the MIC with Escherichia coli [5] was determined as 10 µM (≈ 5.01 µg/mL); in the data set on Escherichia coli [6] it was 20 µM (≈ 10 µg/mL).

In general, half-life refers to the time needed for the level to fall by half in the phase considered. A low value points to fast loss. On to `Nc1ncc(/N=N/c2ccccc2)c(N)n1`, for which the half-life in data set [7] is 10 s. Further, the IC50 in data set [3] and in data set [4] was more than 10 µM throughout.
